Results as given in ChEMBL document CHEMBL5715950, “Characterization of molecular and cellular functions of the cyclin-dependent kinase CDK9 using a novel specific inhibitor” (Br J Pharmacol, 2014).
Active and inactive are the calls of the source. The calls are words filed in the database; no cut-off is given here.

Legend:
[1] = biological target: Cyclin-dependent kinase 9 (Homo sapiens) (UniProt P50750); assay: Inhibition of CDK9 in human A549 cells assessed as downregulation of PLK2 mRNA expression at 2 to 6 uM incubated for 90 mins by RT-qPCR analysis relative to control; format: cell-based; details: dose 2-6 µM
[2] = Inhibition of transcription in human HEK293T cells nuclear extract fused with Gal4-VP16 at 4 uM in presence of ATP by phosphorimaging analysis; format: functional; details: HEK-293T
Method in brief: (§1)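 In vitro transcription from the adenovirus core promoter (Gal-ML, 380 bp G-free cassette), soluble or bead-immobilised template, using HEK293T nuclear extract supplemented with recombinant Gal4-VP16. ATP 60 μM (low), 100 μM, or 500 μM (high); magnesium varied in one series. Transcripts quantified by phosphorimaging.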

[3] = biological target: Cyclin-dependent kinase 9 (Homo sapiens) (UniProt P50750); assay: Inhibition of CDK9 in human A549 cells assessed as downregulation of CCND1 mRNA expression at 1 to 10 uM incubated for 90 mins by RT-qPCR analysis relative to control; format: cell-based; details: dose 1-10 µM
Leukemia cell = assay: Induction of apoptosis in human Acute myeloid leukemic cell at > 2 uM incubated for 24 hrs by Annexin V-FITC/PI staining based flow cytometric analysis; format: functional
Method in brief: (§2)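 Cells grown at 37°C, 5% CO2 (A549, HeLa, MCF7 in DMEM high glucose; HCT116 in McCoy's 5A; THP1 and primary AML M4 apheresis blasts in RPMI1640), exposed to inhibitor or DMSO for 24 h. Apoptotic fraction by flow cytometry after annexin V-fluorescein/propidium iodide double staining. Means ± SD of three biological replicates; AML blasts from one patient, three technical replicates. Student's t-test versus DMSO/untreated.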

[4] = biological target: Cyclin-dependent kinase 9 (Homo sapiens) (UniProt P50750); assay: Inhibition of CDK9 in human THP-1 cells assessed as downregulation of RPS15 mRNA expression by RT-qPCR analysis; format: cell-based
HeLa [5] = assay: Inhibition of RNA synthesis in human HeLa cells stably transfected with luciferase reporter gene at 0.04 to 2 uM incubated for 30 mins followed by doxycycline addition and measured after 60 mins by RT-qPCR analysis; format: functional, cell-based; details: dose 0.04-2 µM, time 90.0 min
Method in brief: (§3)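 Stably transfected HeLa cells carrying a tetracycline-inducible luciferase reporter: inhibitor or DMSO for 30 min, then 1 μg/mL doxycycline for 60 min. De novo reporter transcripts measured by RT-qPCR.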

[6] = biological target: Cyclin-dependent kinase 4/cyclin D1 (Homo sapiens, UniProt P11802); assay: Inhibition of CDK4/Cyclin D1 (unknown origin) using ULight MBP peptide as substrate in presence of ATP incubated for 1 hr by FRET based LANCE Ultra KinaSelect screen assay; format: protein-complex assay
[7] = Induction of apoptosis in human Acute myeloid leukemic cell at 10 uM incubated for 24 hrs by Annexin V-FITC/PI staining based flow cytometric analysis relative to control; format: functional, Leukemia cell; method in brief: as §2
[8] = biological target: Tyrosine-protein kinase ABL2 (Homo sapiens, UniProt P42684); assay: Inhibition of ABL2 (unknown origin) incubated for 120 mins in presence of 33P-ATP by radiometric kinase assay
Method in brief: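 Radiometric panel assay, 10-dose mode: serial dilutions from […], in duplicate, at 1 μM ATP. Incubated 120 min at room temperature, then spotted on P81 paper, acid-washed and counted. Values are means.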

[9] = biological target: Cyclin-dependent kinase 9 (Homo sapiens) (UniProt P50750); assay: Inhibition of CDK9 in human HeLa cells assessed as downregulation of Serine 5 phosphorylation at 10 uM incubated for 60 mins by Western blotting analysis; format: cell-based
[10] = biological target: Cyclin-dependent kinase 9 (Homo sapiens) (UniProt P50750); assay: Inhibition of CDK9 in human MCF7 cells assessed as upregulation of p53 protein at 10 uM incubated for 4 hrs by Western blotting analysis; format: cell-based
[11] = biological target: Cyclin-dependent kinase 9 (Homo sapiens) (UniProt P50750); assay: Inhibition of CDK9 in human A549 cells assessed as downregulation of p21 mRNA expression at 1 to 10 uM incubated for 90 mins by RT-qPCR analysis relative to control; format: cell-based; details: dose 1-10 µM
p53HCT116 = assay: Induction of apoptosis in human p53HCT116 cells at 10 uM incubated for 24 hrs by Annexin V-FITC/PI staining based flow cytometric analysis; format: functional, cell-based; method in brief: as §2
[12] = biological target: Mitogen-activated protein kinase kinase kinase kinase 4 (Homo sapiens, UniProt O95819); assay: Inhibition of MAP4K4 (unknown origin) assessed as residual activity at 10 uM incubated for 120 mins in presence of 33P-ATP by radiometric kinase assay relative to control
[13] = biological target: Cyclin-dependent kinase 9 (Homo sapiens) (UniProt P50750); assay: Inhibition of CDK9 in human THP-1 cells assessed as downregulation of MED1 mRNA expression by RT-qPCR analysis; format: cell-based
HeLa [14] = assay: Inhibition of RNA synthesis in human HeLa cells stably transfected with luciferase reporter gene at 10 uM incubated for 30 mins followed by doxycycline addition and measured after 60 mins by RT-qPCR analysis relative to control; format: functional; details: 1.5 h, time 90 min; method in brief: as §3
[15] = biological target: Cyclin-dependent kinase 9 (Homo sapiens) (UniProt P50750); assay: Inhibition of CDK9 in human A549 cells assessed as downregulation of p21 mRNA expression at 2 to 6 uM incubated for 90 mins by RT-qPCR analysis relative to control; format: cell-based; details: dose 2-6 µM
HEK-293T = assay: Inhibition of transcription in human HEK293T cells nuclear extract fused with Gal4-VP16 at 10 uM in presence of ATP and MgCl2 by phosphorimaging analysis; format: functional, subcellular; details: Nucleus; method in brief: as §1
[16] = biological target: Cyclin-dependent kinase 9 (Homo sapiens) (UniProt P50750); assay: Inhibition of CDK9 in human A549 cells assessed as downregulation of MYC mRNA expression at 1 to 10 uM incubated for 90 mins by RT-qPCR analysis relative to control; format: cell-based; details: dose 1-10 µM
[17] = biological target: CDK9/cyclin T1 (Homo sapiens) (UniProt O60563+P50750); assay: Inhibition of CDK9/Cyclin T1 (unknown origin) assessed as residual activity at 10 uM incubated for 120 mins in presence of 33P-ATP by radiometric kinase assay relative to control; format: protein-complex assay
CDK7/Cyclin H/MNAT1 = CDK7/Cyclin H/MNAT1 (Homo sapiens, UniProt P50613); assay: Displacement of kinase tracer 236 from CDK7/Cyclin H/MAT1 (unknown origin) assessed as dissociation constant incubated for 1 hr by LanthScreen Eu kinase binding assay; format: protein-complex assay
[18] = biological target: Cyclin-dependent kinase 9 (Homo sapiens) (UniProt P50750); assay: Inhibition of CDK9 in human A549 cells assessed as downregulation of GAPDH mRNA expression at 2 to 6 uM incubated for 90 mins by RT-qPCR analysis relative to control; format: cell-based; details: dose 2-6 µM
[19] = biological target: Cyclin-dependent kinase 9 (Homo sapiens) (UniProt P50750); assay: Inhibition of CDK9 in human A549 cells assessed as downregulation of PLK2 mRNA expression at 1 to 10 uM incubated for 90 mins by RT-qPCR analysis relative to control; format: cell-based; details: dose 1-10 µM
THP-1 = assay: Induction of apoptosis in human THP-1 cells at > 2 uM incubated for 24 hrs by Annexin V-FITC/PI staining based flow cytometric analysis; format: functional, cell-based; method in brief: as §2
[20] = biological target: Cyclin-dependent kinase 9 (Homo sapiens) (UniProt P50750); assay: Inhibition of CDK9 in human A549 cells assessed as downregulation of RPL3 mRNA expression at 2 to 6 uM incubated for 90 mins by RT-qPCR analysis relative to control; format: cell-based; details: dose 2-6 µM
HeLa [21] = assay: Inhibition of RNA synthesis in human HeLa cells stably transfected with luciferase reporter gene at 2 uM incubated for 30 mins followed by doxycycline addition and measured after 60 mins by RT-qPCR analysis relative to control; format: functional; details: 1.5 h, time 90 min; method in brief: as §3
[22] = biological target: Cyclin-dependent kinase 9 (Homo sapiens) (UniProt P50750); assay: Inhibition of CDK9 in human A549 cells assessed as downregulation of RPL3 mRNA expression at 1 to 10 uM incubated for 90 mins by RT-qPCR analysis relative to control; format: cell-based; details: dose 1-10 µM

Chain of Cyclin-dependent kinase 9 (Homo sapiens) (P50750 whole entry, the tested form may be a part): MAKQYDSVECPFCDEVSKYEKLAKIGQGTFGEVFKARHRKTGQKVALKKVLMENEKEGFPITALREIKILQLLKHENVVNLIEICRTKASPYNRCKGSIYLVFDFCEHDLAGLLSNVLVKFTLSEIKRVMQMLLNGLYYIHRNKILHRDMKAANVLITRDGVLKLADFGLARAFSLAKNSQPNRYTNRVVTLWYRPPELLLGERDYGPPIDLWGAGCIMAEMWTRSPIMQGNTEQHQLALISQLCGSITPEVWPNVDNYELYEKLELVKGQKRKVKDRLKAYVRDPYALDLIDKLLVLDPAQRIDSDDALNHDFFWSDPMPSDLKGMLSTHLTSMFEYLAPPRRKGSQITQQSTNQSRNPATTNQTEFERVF
Chain of Tyrosine-protein kinase ABL2 (P42684 whole entry): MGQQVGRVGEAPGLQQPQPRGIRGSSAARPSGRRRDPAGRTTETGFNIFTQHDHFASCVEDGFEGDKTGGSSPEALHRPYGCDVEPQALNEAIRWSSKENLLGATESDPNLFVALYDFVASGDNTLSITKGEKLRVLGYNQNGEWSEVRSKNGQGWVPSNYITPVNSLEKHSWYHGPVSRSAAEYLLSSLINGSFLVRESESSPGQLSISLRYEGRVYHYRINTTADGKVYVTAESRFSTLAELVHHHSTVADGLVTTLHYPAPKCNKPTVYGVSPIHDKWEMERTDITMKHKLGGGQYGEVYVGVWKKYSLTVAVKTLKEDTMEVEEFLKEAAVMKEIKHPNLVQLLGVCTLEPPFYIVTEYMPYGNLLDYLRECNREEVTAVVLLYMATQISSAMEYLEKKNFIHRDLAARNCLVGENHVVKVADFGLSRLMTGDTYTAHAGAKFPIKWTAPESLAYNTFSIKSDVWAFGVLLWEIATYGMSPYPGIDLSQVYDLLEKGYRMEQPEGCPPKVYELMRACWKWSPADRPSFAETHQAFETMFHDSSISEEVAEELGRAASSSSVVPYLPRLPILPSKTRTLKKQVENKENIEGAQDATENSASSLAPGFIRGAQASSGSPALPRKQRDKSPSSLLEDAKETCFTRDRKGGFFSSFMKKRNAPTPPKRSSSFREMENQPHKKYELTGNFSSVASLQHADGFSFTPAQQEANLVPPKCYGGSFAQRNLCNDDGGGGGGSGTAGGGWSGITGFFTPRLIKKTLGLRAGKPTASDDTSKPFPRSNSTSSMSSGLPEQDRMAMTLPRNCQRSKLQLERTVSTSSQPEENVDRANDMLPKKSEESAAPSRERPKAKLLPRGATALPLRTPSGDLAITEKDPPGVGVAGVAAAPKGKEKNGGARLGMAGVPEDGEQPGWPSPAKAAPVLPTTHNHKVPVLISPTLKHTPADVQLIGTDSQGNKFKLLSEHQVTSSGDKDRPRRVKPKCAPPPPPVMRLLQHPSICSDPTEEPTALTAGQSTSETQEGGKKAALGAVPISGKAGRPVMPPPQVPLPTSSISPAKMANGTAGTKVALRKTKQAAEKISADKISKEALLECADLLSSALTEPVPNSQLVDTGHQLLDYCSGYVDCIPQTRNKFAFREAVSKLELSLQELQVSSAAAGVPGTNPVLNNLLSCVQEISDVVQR
Chain of Mitogen-activated protein kinase kinase kinase kinase 4 (O95819 2-1239 limits assumed): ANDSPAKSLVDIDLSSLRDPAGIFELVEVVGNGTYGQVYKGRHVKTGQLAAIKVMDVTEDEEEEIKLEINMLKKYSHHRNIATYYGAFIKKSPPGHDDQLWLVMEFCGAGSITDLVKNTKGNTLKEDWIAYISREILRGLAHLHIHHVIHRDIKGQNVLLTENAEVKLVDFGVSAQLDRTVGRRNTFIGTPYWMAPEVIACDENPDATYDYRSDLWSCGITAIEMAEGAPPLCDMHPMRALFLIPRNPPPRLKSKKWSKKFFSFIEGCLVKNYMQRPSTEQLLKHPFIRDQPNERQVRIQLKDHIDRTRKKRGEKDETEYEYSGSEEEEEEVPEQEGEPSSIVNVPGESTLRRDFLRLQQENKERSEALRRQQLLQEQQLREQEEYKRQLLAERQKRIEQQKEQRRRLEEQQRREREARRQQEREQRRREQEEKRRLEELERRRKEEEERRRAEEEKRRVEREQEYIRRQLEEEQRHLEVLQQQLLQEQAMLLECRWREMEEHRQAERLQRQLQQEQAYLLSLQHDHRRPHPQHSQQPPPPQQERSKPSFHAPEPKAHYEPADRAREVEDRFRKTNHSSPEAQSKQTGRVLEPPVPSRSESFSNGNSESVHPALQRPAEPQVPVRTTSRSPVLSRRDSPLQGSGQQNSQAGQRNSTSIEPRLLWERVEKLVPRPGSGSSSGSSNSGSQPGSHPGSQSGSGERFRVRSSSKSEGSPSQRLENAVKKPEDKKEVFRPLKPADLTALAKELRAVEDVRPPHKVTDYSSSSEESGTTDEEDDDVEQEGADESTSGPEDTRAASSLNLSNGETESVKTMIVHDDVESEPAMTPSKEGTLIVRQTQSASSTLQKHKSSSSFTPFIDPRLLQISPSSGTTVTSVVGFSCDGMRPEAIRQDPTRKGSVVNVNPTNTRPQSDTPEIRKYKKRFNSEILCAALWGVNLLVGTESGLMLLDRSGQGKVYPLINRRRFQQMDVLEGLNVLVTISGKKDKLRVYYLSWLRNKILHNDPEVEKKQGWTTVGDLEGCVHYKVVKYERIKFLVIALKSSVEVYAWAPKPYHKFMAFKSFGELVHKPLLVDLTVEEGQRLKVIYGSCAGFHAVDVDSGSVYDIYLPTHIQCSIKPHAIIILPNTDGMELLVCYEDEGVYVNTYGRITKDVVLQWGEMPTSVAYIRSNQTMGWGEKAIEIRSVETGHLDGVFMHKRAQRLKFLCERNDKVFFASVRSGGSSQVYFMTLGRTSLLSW
Chain of Cyclin-dependent kinase 4/cyclin D1 (P11802 whole entry): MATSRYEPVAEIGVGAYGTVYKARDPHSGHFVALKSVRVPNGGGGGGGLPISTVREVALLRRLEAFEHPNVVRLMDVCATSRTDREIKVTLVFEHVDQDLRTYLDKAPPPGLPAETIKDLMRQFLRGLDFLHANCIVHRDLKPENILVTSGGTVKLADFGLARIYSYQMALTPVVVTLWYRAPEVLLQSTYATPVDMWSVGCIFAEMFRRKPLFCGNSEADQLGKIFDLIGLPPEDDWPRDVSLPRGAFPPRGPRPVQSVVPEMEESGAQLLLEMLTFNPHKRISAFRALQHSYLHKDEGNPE
Chain of Cyclin-dependent kinase 4/cyclin D1 (P24385 whole entry, further chain): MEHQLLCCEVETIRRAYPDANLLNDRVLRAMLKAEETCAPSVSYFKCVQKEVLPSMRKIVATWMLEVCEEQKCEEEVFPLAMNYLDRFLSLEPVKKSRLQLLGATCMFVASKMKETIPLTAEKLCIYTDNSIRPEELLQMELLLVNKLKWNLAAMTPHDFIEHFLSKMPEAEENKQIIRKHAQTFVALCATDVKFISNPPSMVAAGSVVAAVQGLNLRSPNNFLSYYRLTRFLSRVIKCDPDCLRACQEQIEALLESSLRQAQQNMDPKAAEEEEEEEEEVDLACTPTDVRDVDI
Chain of CDK7/Cyclin H/MNAT1 (P51946 whole entry): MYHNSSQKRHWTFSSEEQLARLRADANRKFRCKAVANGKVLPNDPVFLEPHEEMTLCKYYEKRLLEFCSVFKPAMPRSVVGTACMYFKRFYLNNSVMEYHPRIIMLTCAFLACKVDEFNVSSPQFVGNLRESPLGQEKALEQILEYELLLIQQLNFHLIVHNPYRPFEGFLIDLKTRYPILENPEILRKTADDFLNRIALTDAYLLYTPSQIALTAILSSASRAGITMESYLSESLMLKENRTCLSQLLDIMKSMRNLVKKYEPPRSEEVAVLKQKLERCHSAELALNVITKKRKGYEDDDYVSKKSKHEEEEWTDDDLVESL
Chain of CDK7/Cyclin H/MNAT1 (P50613 whole entry): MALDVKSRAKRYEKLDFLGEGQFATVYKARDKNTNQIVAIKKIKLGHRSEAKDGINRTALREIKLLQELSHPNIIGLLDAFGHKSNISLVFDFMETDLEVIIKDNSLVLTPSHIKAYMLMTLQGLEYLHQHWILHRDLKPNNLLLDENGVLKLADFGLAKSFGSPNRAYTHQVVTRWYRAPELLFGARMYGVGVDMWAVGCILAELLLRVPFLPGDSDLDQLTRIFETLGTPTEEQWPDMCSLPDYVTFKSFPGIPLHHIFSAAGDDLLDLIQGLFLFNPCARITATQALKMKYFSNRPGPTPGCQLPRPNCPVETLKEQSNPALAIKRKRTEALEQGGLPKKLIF
Chain of CDK7/Cyclin H/MNAT1 (P51948 whole entry, further chain): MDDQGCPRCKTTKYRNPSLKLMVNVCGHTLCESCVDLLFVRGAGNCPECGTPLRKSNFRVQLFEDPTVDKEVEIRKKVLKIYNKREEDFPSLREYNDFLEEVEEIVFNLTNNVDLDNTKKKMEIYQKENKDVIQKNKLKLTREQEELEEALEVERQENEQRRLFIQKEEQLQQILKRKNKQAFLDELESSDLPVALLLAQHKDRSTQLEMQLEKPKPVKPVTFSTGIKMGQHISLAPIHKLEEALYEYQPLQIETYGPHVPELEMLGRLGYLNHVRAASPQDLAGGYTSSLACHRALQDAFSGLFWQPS

COc1ccccc1-c1cc(Nc2cccc(NS(C)(=O)=O)c2)ncn1
inhibition [1]: 50% | inhibition at 4 µM [2]: 50% | inhibition [3]: 50% | Activity (Leukemia cell): Active | inhibition [4]: Active | inhibition (HeLa [5]): Active | IC50 [6]: 9.24 µM | Activity [7]: >60% | IC50 [8]: 3.64 µM | inhibition [9]: inactive | inhibition [10]: Active | inhibition [11]: 50% | Activity (p53HCT116): Active | Activity [12]: 17.5% | inhibition [13]: Active | inhibition at 10 µM (HeLa [14]): 80% | inhibition [15]: 50% | inhibition (HEK-293T): inactive | inhibition [16]: 50% | Activity [17]: 6% | Kd (CDK7/Cyclin H/MNAT1): 16 µM | inhibition [18]: 50% | inhibition [19]: 50% | Activity (THP-1): Active | inhibition [20]: 50% | inhibition at 2 µM (HeLa [21]): 50% | inhibition [22]: 50%
